Consider 7 compounds from ChEMBL document CHEMBL3244354, “Syntheses and biological activities of 7 beta-methyl steroids” (J Med Chem, 1979).

Activity calls are given as the source filed them. No cut-off for these calls is given here.

The test system of data set [1] is Rattus norvegicus. The data set is described as follows: Effect on pituitary weight in rat 13762 cells allografted Fischer 344 rat at 100 mg/kg, ip qd for 20 days relative to control. It counts as functional, Pituitary gland cell. To be noted: route intraperitoneal. An outline of the steps: (§1)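 Female Fischer 344 rats, about 40 days old, received subcutaneous right-side grafts of 13762 mammary adenocarcinoma on day 0. From day 1 they got test compound in sesame oil ip daily for 20 days at 10 or 100 (mg/kg)/day. Vehicle controls got 0.5 mL/day. Endpoints were survivors/treated and FBW (minus tumor)/IBW. Tumor weight, final tumor size (length + width/2), and organ weights per 100 g were reported as % control.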

Data set [2] deals with Rattus norvegicus. Nature of the data set: Effect on ovarian weight in rat 13762 cells allografted Fischer 344 rat at 100 mg/kg, ip qd for 20 days relative to control. It counts as functional. The note with it: route intraperitoneal. In outline: as §1
Data set [3] deals with 13762. The data set is described as follows: Antitumor activity against rat 13762 cells allografted in Fischer 344 rat assessed as tumor weight at 100 mg/kg, ip qd for 20 days relative to control. It counts as functional. To be noted: route intraperitoneal. In outline: as §1
In data set [4] the test system is Rattus norvegicus. The data set is described as follows: Effect on thymus weight in rat 13762 cells allografted Fischer 344 rat at 100 mg/kg, ip qd for 20 days relative to control. To be noted: route intraperitoneal. Type of data set: functional. An outline of the steps:
as §1

The test system of data set [5] is Rattus norvegicus. Nature of the data set: Toxicity in rat 13762 cells allografted in Fischer 344 rat assessed as ratio of final body weight to initial body weight at 100 mg/kg, ip qd for 20 days. The note with it: in vivo, 480 h. Further details: dose 100 mg/kg, route intraperitoneal. Type of data set: organism-based. An outline of the steps: as §1
In data set [6] the test system is 13762. Nature of the data set: Antitumor activity against rat 13762 cells allografted in Fischer 344 rat assessed as host survival at 100 mg/kg, ip qd for 20 days. Type of data set: functional, organism-based. Further details: dose 100 mg/kg. In outline:
as §1

Data set [7] has as its system Rattus norvegicus. Nature of the data set: Effect on uterine weight in rat 13762 cells allografted Fischer 344 rat at 100 mg/kg, ip qd for 20 days relative to control. It counts as functional. To be noted: route intraperitoneal. In outline: as §1
For data set [8], the system named is Rattus norvegicus. The data set is described as follows: Effect on spleen weight in rat 13762 cells allografted Fischer 344 rat at 100 mg/kg, ip qd for 20 days relative to control. The note with it: route intraperitoneal. It counts as functional. In outline: as §1
The subject of data set [9] is Rattus norvegicus. Nature of the data set: Effect on adrenal weight in rat 13762 cells allografted Fischer 344 rat at 100 mg/kg, ip qd for 20 days relative to control. Type of data set: functional. The note with it: route intraperitoneal. In outline: as §1
Data set [10] relates to Rattus norvegicus. The data set is described as follows: Effect on thymus weight in rat 13762 cells allografted Fischer 344 rat at 10 mg/kg, ip qd for 20 days relative to control. Type of data set: functional. The note with it: route intraperitoneal. An outline of the steps: as §1
In data set [11] the test system is Rattus norvegicus. The data set is described as follows: Androgenic activity in castrate rat assessed as ventrol prostate weight at 3 mg, sc qd for 7 days by autopsy analysis (reference value: 17.5 +/- 0.41 mg). It counts as functional, Prostate gland.
The subject of data set [12] is Rattus norvegicus. Nature of the data set: Androgenic activity in castrate rat assessed as seminal vesicle weight at 3 mg, sc qd for 7 days by autopsy analysis (reference value: 13.6 +/- 0.19 mg). Type of data set: functional.
The subject of data set [13] is Rattus norvegicus. The data set is described as follows: Toxicity in rat 13762 cells allografted in Fischer 344 rat assessed as ratio of final body weight to initial body weight at 10 mg/kg, ip qd for 20 days. Set-up: dose 10 mg/kg, route intraperitoneal. Type of data set: organism-based. The note with it: in vivo, 480 h. In outline:
as §1

For data set [14], the system named is Rattus norvegicus. Nature of the data set: Effect on spleen weight in rat 13762 cells allografted Fischer 344 rat at 10 mg/kg, ip qd for 20 days relative to control. Type of data set: functional. The note with it: route intraperitoneal. In outline:
as §1

Data set [15] relates to Rattus norvegicus. Nature of the data set: Androgenic activity in castrate rat assessed as change in body weight at 3 mg, sc qd for 7 days by autopsy analysis (reference value: 88 gram). Type of data set: functional.
The test system of data set [16] is Rattus norvegicus. Nature of the data set: Effect on ovarian weight in rat 13762 cells allografted Fischer 344 rat at 10 mg/kg, ip qd for 20 days relative to control. It counts as functional. To be noted: route intraperitoneal. In outline: as §1
Data set [17] concerns Rattus norvegicus. Nature of the data set: Effect on uterine weight in rat 13762 cells allografted Fischer 344 rat at 10 mg/kg, ip qd for 20 days relative to control. Type of data set: functional. To be noted: route intraperitoneal. In outline: as §1
For data set [18], the system named is 13762. The data set is described as follows: Antitumor activity against rat 13762 cells allografted in Fischer 344 rat assessed as final tumor size at 10 mg/kg, ip qd for 20 days relative to control. It counts as functional. To be noted: route intraperitoneal. In outline: as §1
The subject of data set [19] is 13762. Nature of the data set: Antitumor activity against rat 13762 cells allografted in Fischer 344 rat assessed as host survival at 10 mg/kg, ip qd for 20 days. Type of data set: functional, organism-based. Further details: dose 10 mg/kg. In outline: as §1
The subject of data set [20] is Rattus norvegicus. The data set is described as follows: Myotrophic activity in castrate rat assessed as levator ani weight at 3 mg, sc qd for 7 days by autopsy analysis (reference value: 23.6 +/- 1.08 mg). Type of data set: functional.
The subject of data set [21] is Rattus norvegicus. The data set is described as follows: Effect on adrenal weight in rat 13762 cells allografted Fischer 344 rat at 10 mg/kg, ip qd for 20 days relative to control. Type of data set: functional. To be noted: route intraperitoneal. An outline of the steps:
as §1

Data set [22] has as its system 13762. Nature of the data set: Antitumor activity against rat 13762 cells allografted in Fischer 344 rat assessed as tumor weight at 10 mg/kg, ip qd for 20 days relative to control. It counts as functional. The note with it: route intraperitoneal. In outline:
as §1

With `C[C@H]1CC2=CC(=O)CC[C@]2(C)[C@H]2CC[C@]3(C)[C@@H](O)CC[C@H]3[C@H]12`, the Activity in the data set with Rattus norvegicus [1] is recorded as 73%; in the data set with Rattus norvegicus [2], 72%; in the data set on 13762 [3], 103%; in the data set on Rattus norvegicus [4], 47%; with Rattus norvegicus [7] it was 202%; in the data set on Rattus norvegicus [8], 108%. Moreover, the Activity in the data set with Rattus norvegicus [9] was 70%. Also, in the data set on Rattus norvegicus [5], the Ratio was determined as 1.58. The outcome in the data set on 13762 [6] was Active.

Turning to `CC(=O)O[C@H]1CC[C@H]2[C@@H]3[C@@H](C)C[C@H]4CSC[C@]4(C)[C@H]3CC[C@]12C`, the Activity stood at 90% in the data set with Rattus norvegicus [1]; 125% in the data set with Rattus norvegicus [10]; 18.6 mg in the data set on Rattus norvegicus [11]; 87% with Rattus norvegicus [2]; 11.8 mg in the data set with Rattus norvegicus [12]; 81% in the data set with Rattus norvegicus [14]. The Activity in the data set with 13762 [3] stood at 133%; with Rattus norvegicus [15], 90 g; in the data set with Rattus norvegicus [4], 79%; in the data set with Rattus norvegicus [16], 105%; in the data set with Rattus norvegicus [17], 124%; in the data set on 13762 [18], 85%. For the same compound, the Activity with Rattus norvegicus [7] is 128%; in the data set with Rattus norvegicus [20], 25.7 mg; in the data set with Rattus norvegicus [8], 145%; in the data set with Rattus norvegicus [21] it was 101%; in the data set with 13762 [22], 85%; in the data set on Rattus norvegicus [9], 87%. Also, the Ratio in the data set with Rattus norvegicus [13] amounted to 1.5; in the data set with Rattus norvegicus [5], 1.55. In addition, the result in the data set with 13762 [6] and in the data set on 13762 [19] was Active.

As for `CC(=O)O[C@H]1CC[C@H]2[C@@H]3CCC4=CC(=O)CC[C@]4(C)[C@H]3CC[C@]12C`, the Activity is 71% with Rattus norvegicus [1]; 65% in the data set with Rattus norvegicus [2]; 123% in the data set with 13762 [3]; 31% in the data set on Rattus norvegicus [4]; 179% with Rattus norvegicus [7]; 100% in the data set with Rattus norvegicus [8]. The same compound showed an Activity with Rattus norvegicus [9] of 88%. For the same compound, in the data set on Rattus norvegicus [5], the Ratio is 1.68. Moreover, the outcome in the data set with 13762 [6] was Active.

On to `C[C@H]1CC2=CC(=O)CC[C@]2(C)[C@H]2CC[C@@]3(C)[C@@H](CC[C@]3(C)O)[C@H]12` [CALUSTERONE], for which the Activity in the data set on Rattus norvegicus [1] is on record as 80%; with Rattus norvegicus [2], 60%; with 13762 [3] it was 123%; in the data set on Rattus norvegicus [4] it was 57%; in the data set with Rattus norvegicus [7], 148%; in the data set with Rattus norvegicus [8], 115%. Moreover, the Activity in the data set with Rattus norvegicus [9] stood at 73%. The Ratio with Rattus norvegicus [5] is 1.64. Further, the result with 13762 [6] was Active.

Take `CC(=O)O[C@H]1CC[C@H]2[C@@H]3CC[C@H]4CSC[C@]4(C)[C@H]3CC[C@]12C`: the Activity in the data set with Rattus norvegicus [11] is given as 61.9 mg; in the data set with Rattus norvegicus [12] it was 48.6 mg; with Rattus norvegicus [15], 95 g; in the data set on Rattus norvegicus [20] it was 65.2 mg.

Consider `CC(=O)O[C@H]1CC[C@H]2[C@@H]3[C@@H](C)C[C@H]4CC(=O)CC[C@]4(C)[C@H]3CC[C@]12C`, for which the Activity with Rattus norvegicus [1] was determined as 56%; with Rattus norvegicus [10] it was 71%; with Rattus norvegicus [11] it was 81.4 mg; in the data set on Rattus norvegicus [2] it was 62%; in the data set on Rattus norvegicus [12], 45.8 mg; with Rattus norvegicus [14], 77%. The Activity in the data set with 13762 [3] was 132%; in the data set with Rattus norvegicus [15] it was 90 g; with Rattus norvegicus [4] it was 48%; in the data set with Rattus norvegicus [16], 77%; in the data set with Rattus norvegicus [17], 143%; in the data set with 13762 [18], 90%. Further, the Activity in the data set on Rattus norvegicus [7] is on record as 151%; in the data set with Rattus norvegicus [20] it was 63.3 mg; with Rattus norvegicus [8], 108%; with Rattus norvegicus [21], 68%; in the data set with 13762 [22], 84%; in the data set with Rattus norvegicus [9] it was 68%. The Ratio with Rattus norvegicus [13] came out at 1.58; in the data set on Rattus norvegicus [5], 1.81. Further, the result in the data set on 13762 [6] and in the data set with 13762 [19] was Active.

As to `CCC(=O)O[C@H]1CC[C@H]2[C@@H]3CCC4=CC(=O)CC[C@]4(C)[C@H]3CC[C@]12C` [TESTOSTERONE PROPIONATE], the Activity in the data set on Rattus norvegicus [11] came to 126 mg; with Rattus norvegicus [12] it was 65.9 mg; in the data set with Rattus norvegicus [15], 98 g; in the data set on Rattus norvegicus [20], 68.2 mg.
